In publication PMC11785078 (bioRxiv, 2025):

Key:
cell culture = conditions: ref [14] Iwasaki et al., 2014; cited from earlier work
[1] = system: MDA-MB-231 triple-negative breast cancer (TNBC) cells; experiment: MTT cytotoxicity assay, MDA-MB-231; assay type: cell-based, human; conditions: 72 h, 5% FBS
In short: (§1)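 Cells plated at 5×10^3/well and attached overnight. Growth media were DMEM:F-12 (1:1) with 10% FBS for MDA-MB-231 and RPMI 1640 with 10% FBS for MCF-7. Test compound or DMSO vehicle applied for 72 h with 5% FBS. MTT added at 0.5 mg/mL final for 3 h at 37°C, 5% CO2, and formazan dissolved in DMSO. A570 read in three wells per condition and normalized to DMSO + 5% FBS. Mean ± SE of three experiments; one-way ANOVA with Bonferroni.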

[2] = system: MCF-7 estrogen receptor positive breast cancer cells; experiment: MTT cytotoxicity assay, MCF-7; assay type: cell-based, human; conditions: 72 h, 5% FBS
In short: as §1

mice = experiment: Open field locomotor behavior; assay type: in vivo, male C57Bl/6J mice; conditions: ICV 20 μg, 10-minute open field, vs vehicle, unpaired t-test P>0.05
In short: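 Male C57Bl/6J mice, 8–10 weeks old, fitted under isoflurane with a right lateral ventricle ICV cannula and allowed one week of recovery. After 1 h habituation in a dim room with 60 dB white noise, mice received 20 µg test compound in 0.5 µL 50% DMSO/50% aCSF over 2 min, or vehicle alone. Open field test began 5 min later; total distance travelled was scored blind. Cannula placement was checked at necropsy.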

[3] = target: T1, Sigma 2 receptor (Transmembrane Protein 97 (TMEM97)) (Rattus norvegicus, UniProt Q5U3Y7); experiment: PDSP radioligand competition-binding assay, sigma 2; conditions: 10 μM (primary criterion)
T1 sequence (Q5U3Y7 1-176): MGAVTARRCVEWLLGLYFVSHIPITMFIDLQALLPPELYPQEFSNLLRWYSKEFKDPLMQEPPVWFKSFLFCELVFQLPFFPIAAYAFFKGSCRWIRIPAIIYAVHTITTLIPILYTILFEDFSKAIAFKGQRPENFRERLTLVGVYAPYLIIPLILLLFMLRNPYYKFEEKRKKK

[4] = printed "15 M", mean of three experiments

| Substance | antitumor cytotoxicity (cell culture) | effect on viability / toxicity in TNBC cells (words) [1] | effect on viability / toxicity in TNBC cells (words) ([1]; listed as veraguamide C) | cytotoxicity, TNBC cells (MDA-MB-231) [1, 4] [%] | effect on viability / toxicity in MCF-7 (ER positive) cells ([2]; listed as veraguamide C) | cytotoxicity, MCF7 cells [2, 4] [%] | effect on locomotor behavior (mice) | Primary: Percent Inhibition of Binding [3] [%] |
| --- | --- | --- | --- | --- | --- | --- | --- | --- |
| maedamide | only linear depsipeptide that exhibits antitumor cytotoxicity in cell culture | – | – | – | – | – | – | – |
| veraguamide C | – | selectively reduce viability | similar, albeit minor, levels of toxicity | 53 | mild toxicity | 65 | no effect of veraguamide C on total distance traveled compared to vehicle | 65 |
